The nature of data set [1]: Selectivity index, ratio of CC50 for human HeLa cells to IC50 for Plasmodium falciparum Dd2 […] cells. The format is functional. The gist of the method: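 Selectivity index computed as HeLa CC₅₀ (72 h methylene blue assay) divided by P. falciparum Dd2 IC₅₀ (72 h [³H]-hypoxanthine assay).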
In data set [2] the test system is Trypanosoma brucei brucei. Description: Antitrypanosomal activity against Trypanosoma brucei brucei TC221 after 48 hrs by alamar blue assay. In kind it is functional, organism-based. The following applies: TC221, 48 h. The gist of the method:
(§1)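 T. b. brucei TC 221 trypomastigotes grown in Baltz medium; 10⁴ parasites/mL exposed to graded compound concentrations (DMSO or 0.1 M NaOH solutions) at 37 °C, 5% CO₂. Alamar Blue absorbance at 550 nm (reference 630 nm) read at 48 h and 72 h. Parasite-only and compound-only controls; ED₅₀ by linear interpolation of three measurements.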

In data set [3] the test system is Trypanosoma brucei brucei. The data set can be described thus: Antitrypanosomal activity against Trypanosoma brucei brucei TC221 after 72 hrs by alamar blue assay. In kind it is functional, organism-based. The note with it: TC221, 72 h. The gist of the method:
as §1

Data set [4] is described as follows: Cytotoxicity against human HeLa cells after 72 hrs by methylene blue staining. In kind it is cell-based. Summed up:
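HeLa cells in RPMI 1640 with 10% heat-inactivated FBS and gentamicin; ~10,000 cells/well preincubated 48 h, then exposed to compound (DMSO stock 10 mg/mL diluted 1:200) for 72 h at 37 °C, 5% CO₂. Glutaraldehyde fixation, 0.05% methylene blue staining, elution with 0.33 M HCl, OD 660 nm.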

In data set [5] the target is T1, Multidrug resistance protein Pgh1 (Plasmodium falciparum) (UniProt Q9NG76).
T1 sequence (whole entry): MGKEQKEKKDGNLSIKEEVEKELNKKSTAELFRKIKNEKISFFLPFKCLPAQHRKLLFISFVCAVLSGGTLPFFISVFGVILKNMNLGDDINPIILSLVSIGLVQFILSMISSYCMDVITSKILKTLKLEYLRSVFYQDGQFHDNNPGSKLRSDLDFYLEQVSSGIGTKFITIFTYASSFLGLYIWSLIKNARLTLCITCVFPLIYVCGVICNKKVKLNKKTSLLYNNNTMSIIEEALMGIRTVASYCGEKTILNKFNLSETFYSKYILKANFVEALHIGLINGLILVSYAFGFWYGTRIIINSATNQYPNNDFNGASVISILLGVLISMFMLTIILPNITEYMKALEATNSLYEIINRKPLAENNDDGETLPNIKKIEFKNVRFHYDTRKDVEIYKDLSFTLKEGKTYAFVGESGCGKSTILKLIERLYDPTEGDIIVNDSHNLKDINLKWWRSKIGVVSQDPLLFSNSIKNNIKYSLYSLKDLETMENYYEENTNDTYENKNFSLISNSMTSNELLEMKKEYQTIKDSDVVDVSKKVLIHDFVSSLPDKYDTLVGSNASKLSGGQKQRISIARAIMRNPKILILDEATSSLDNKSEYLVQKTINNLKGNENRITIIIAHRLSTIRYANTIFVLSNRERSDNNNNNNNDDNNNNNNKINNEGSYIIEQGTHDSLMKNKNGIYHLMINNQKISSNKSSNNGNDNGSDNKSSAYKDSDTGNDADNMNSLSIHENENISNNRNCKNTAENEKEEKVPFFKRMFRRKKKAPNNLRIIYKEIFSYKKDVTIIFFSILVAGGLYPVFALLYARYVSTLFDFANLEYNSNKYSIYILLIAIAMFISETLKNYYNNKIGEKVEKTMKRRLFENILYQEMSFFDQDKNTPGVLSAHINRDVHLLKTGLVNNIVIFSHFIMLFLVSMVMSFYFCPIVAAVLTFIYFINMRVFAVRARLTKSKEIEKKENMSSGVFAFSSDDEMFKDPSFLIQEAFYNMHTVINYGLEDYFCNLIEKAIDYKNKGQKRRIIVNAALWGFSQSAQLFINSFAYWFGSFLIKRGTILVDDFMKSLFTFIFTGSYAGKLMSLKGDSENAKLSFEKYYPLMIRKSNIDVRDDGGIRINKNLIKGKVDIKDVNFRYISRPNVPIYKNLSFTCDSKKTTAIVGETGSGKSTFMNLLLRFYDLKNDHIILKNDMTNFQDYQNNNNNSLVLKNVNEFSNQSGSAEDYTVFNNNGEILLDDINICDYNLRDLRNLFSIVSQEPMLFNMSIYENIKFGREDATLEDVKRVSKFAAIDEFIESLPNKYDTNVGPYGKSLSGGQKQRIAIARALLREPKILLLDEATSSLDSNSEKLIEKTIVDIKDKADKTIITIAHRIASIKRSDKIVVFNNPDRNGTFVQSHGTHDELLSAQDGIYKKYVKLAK
Description: Inhibition of Plasmodium PGH1-mediated fluorochrome accumulation into parasite digestive vacuole at […] concentration.

In data set [6] the test system is Plasmodium falciparum. The data set can be described thus: Antimalarial activity against Plasmodium falciparum Dd2 […] cells after 72 hrs by [3H]hypoxanthine incorporation assay. The format is functional, organism-based. Summed up:
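Synchronized (sorbitol) blood-stage P. falciparum Dd2 cultures exposed to a range of compound concentrations for 72 h; growth read by [³H]-hypoxanthine incorporation, percent inhibition used to derive IC₅₀. At least three independent repeats, mean ± SEM.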

The target in data set [7] is ATP-dependent translocase ABCB1 (Homo sapiens, UniProt P08183). The data set can be described thus: Inhibition of ABCB1 overexpressed in human CCRF-CEM/VCR1000 cell assessed as inhibition of daunomycin efflux after 30 mins by FACS analysis.

Each structure is given as a SMILES string. The source made the active and inactive calls. The rule behind the calls is not given here.

As to `CN1CCN(C(C(=O)Nc2ccc(NS(=O)(=O)c3ccccc3)cc2C(=O)c2ccccc2)c2ccccc2)CC1` (racemic), the “Ratio CC50/IC50” value in data set [1] amounted to 29. Also, the half-maximal inhibitory concentration (IC50) was 5.38 µM in data set [2], 2.92 µM in data set [3] and 0.91 µM in data set [6]. Besides, the CC50 at 72 h in data set [4] was 26 µM. Further, the inhibition result in data set [5] was “inactive”. Also, the EC50 in data set [7] turned out to be 0.89 µM.

Source of the values: ChEMBL document CHEMBL1152663, “Antimalarial and antitrypanosomal activity of a series of amide and sulfonamide derivatives of a 2,5-diaminobenzophenone” (Bioorg Med Chem, 2009).
